This is an account of results in ChEMBL document CHEMBL4014264, “Benzoyltyramine Alkaloids Atalantums A-G from the Peels of Atalantia monophylla and Their Cytotoxicity against Cholangiocarcinoma Cell Lines” (J Nat Prod, 2017).

A short description of test [1]: Cytotoxicity against human KKU-M213 cells assessed as reduction in cell viability after 72 hrs by SRB assay. Type of test: functional, cell-based. Particulars: KKU-M213, 72 h. The method, boiled down: (§1)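 Cholangiocarcinoma cells seeded at (1−2) × 10^4 cells/well, grown 24 h at 37 °C, then dosed in triplicate to final 0.025−20 μg/well, with 0.1% DMSO solvent control. Starting plates read after 1 h, treated plates after 72 h, by SRB. Viability % = (OD treated day 3 − OD start)/(OD control day 3 − OD start) × 100. IC50 taken from dose–response curves.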
On the technique in general: Sulforhodamine B stains cellular protein and so reports cell mass.

A short description of test [2]: Cytotoxicity against human KKU-M214 cells assessed as reduction in cell viability after 72 hrs by SRB assay. The class given is functional, cell-based. The following applies: KKU-M214, 72 h. The method, boiled down: as §1
The nature of test [3]: Cytotoxicity against human KKU-M156 cells assessed as reduction in cell viability after 72 hrs by SRB assay. Type of test: functional, cell-based. Particulars: KKU-M156, 72 h. The method, boiled down:
as §1

Test [4] can be described thus: Potency index, ratio of ellipticine IC50 to compound IC50 for human KKU-M156 cells. Type of test: functional.

As a reminder, the IC50 is the concentration at which inhibition is half-maximal. `C/C(=C\COc1ccc(CCNC(=O)c2ccccc2)cc1)C(O)CC(O)C(C)(C)O` (stereo unspecified): the IC50 in test [1] came to 25.8 µM; in test [2] it was 11.1 µM; in test [3], 26.8 µM.
In the case of `CCCCCCCCCCCCCCCC(=O)OC(CC(O)/C(C)=C/COc1ccc(CCNC(=O)c2ccccc2)cc1)C(C)(C)O` (racemic), the IC50 is 23.5 µM in test [1], 8.44 µM in test [2] and 1.97 µM in test [3]. Also, the “Ratio IC50” value in test [4] is on record as 4.7.
Consider `Cc1c2ccncc2c(C)c2c1[nH]c1ccccc12` [ELLIPTECINE], for which the half-inhibitory concentration (IC50) in test [1] is 6.58 µM.
Consider `CCCCCCCCCCCCCCCC(=O)OC(CC(O)C(C)(C)O)/C(C)=C/COc1ccc(CCNC(=O)c2ccccc2)cc1` (racemic), for which the results for the half-inhibitory concentration (IC50) in test [1], in test [2] and in test [3] were 5.63 µM, 27.4 µM and 2.8 µM, respectively.
On the same counts, the results for `CCCCCCCCCCCCCC(=O)OC(CC(OC(C)=O)C(C)(C)O)/C(C)=C/COc1ccc(CCNC(=O)c2ccccc2)cc1` (racemic) are 2.36 µM, 24 µM and 24.5 µM.
In the case of `CCCCCCCCCCCCCCCC(=O)OC(CC(OC(C)=O)C(C)(C)O)/C(C)=C/COc1ccc(CCNC(=O)c2ccccc2)cc1` (racemic), the values for the half-inhibitory concentration (IC50) in test [1], in test [2] and in test [3] were 34.8 µM, 3.06 µM and 22 µM, respectively.
`CC(=O)OC(CC(O)C(C)(C)O)/C(C)=C/COc1ccc(CCNC(=O)c2ccccc2)cc1` (stereo unspecified): the figures for the IC50 in test [1], in test [2] and in test [3] were 28.8 µM, 44.5 µM and 49.7 µM, respectively.
Consider `CCCCCCCCCCCCCCCC(=O)OC(CC1OC1(C)C)/C(C)=C/COc1ccc(CCNC(=O)c2ccccc2)cc1` (stereo unspecified), for which the concentration for half-maximal inhibition (IC50) in test [1] is 2.71 µM; in test [2] it was 14.9 µM; in test [3], 21 µM.
As to `CC(=O)OC(CC1OC1(C)C)/C(C)=C/COc1ccc(CCNC(=O)c2ccccc2)cc1` (stereo unspecified), the IC50 in test [1] was 11.1 µM; in test [2], 31.5 µM; in test [3], 29.1 µM.
On the same counts, the results for `CCCCCCCCCCCCCCCC(=O)OC(C)(C)C(O)CC(O)/C(C)=C/COc1ccc(CCNC(=O)c2ccccc2)cc1` (racemic) are 16.1 µM, 20.5 µM and 31.5 µM.
For the compound `O=c1[nH]cc(F)c(=O)[nH]1` [FLUOROURACIL], in test [2], the IC50 is 3.76 µM.
As for `C/C(=C\COc1ccc(CCNC(=O)c2ccccc2)cc1)C1CC(O)C(C)(C)O1` (racemic), the half-maximal inhibitory concentration (IC50) is 12.2 µM in test [1], 7.37 µM in test [2] and 21.5 µM in test [3].
On the same counts, the results for `CCCCCCCCCCCCCCCCCC(=O)OC(CC(OC(C)=O)C(C)(C)O)/C(C)=C/COc1ccc(CCNC(=O)c2ccccc2)cc1` (racemic) are 29.1 µM, 12.4 µM and 24 µM.
